Results from article PMC6568317 (ACS chemical biology, 2017).

How the values were obtained:
[1] = target: T1, Saccharomyces cerevisiae adenine phosphoribosyltransferase (ScAPRT) (Saccharomyces cerevisiae, UniProt P49435); conditions: read-out: KM for PRPP (ScAPRT); previously reported substrate KM; cited from earlier work
T1 sequence (P49435 1-187): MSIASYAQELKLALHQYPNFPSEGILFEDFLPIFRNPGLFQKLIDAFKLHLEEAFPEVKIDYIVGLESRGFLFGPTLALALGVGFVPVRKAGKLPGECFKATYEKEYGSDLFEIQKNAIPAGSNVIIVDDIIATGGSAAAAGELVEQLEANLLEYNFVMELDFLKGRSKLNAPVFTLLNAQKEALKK

[2] = target: T2, Plasmodium falciparum orotate phosphoribosyltransferase (PfOPRT) (Plasmodium falciparum, UniProt Q8I3Y0); test: PfOPRT inhibition assay; assay type: biochemical
T2 sequence (Q8I3Y0 1-281): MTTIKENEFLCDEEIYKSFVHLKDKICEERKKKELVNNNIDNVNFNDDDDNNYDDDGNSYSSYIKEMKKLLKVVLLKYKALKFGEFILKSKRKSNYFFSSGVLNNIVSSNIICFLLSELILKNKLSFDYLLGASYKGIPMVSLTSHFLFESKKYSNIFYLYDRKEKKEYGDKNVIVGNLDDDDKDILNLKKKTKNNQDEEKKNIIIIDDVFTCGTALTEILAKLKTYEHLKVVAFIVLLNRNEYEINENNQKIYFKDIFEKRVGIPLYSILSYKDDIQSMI

[3] = target: T1, Saccharomyces cerevisiae adenine phosphoribosyltransferase (ScAPRT); test: ScAPRT inhibition assay; assay type: biochemical
[4] = target: T3, human orotate phosphoribosyltransferase (HsOPRT) (Homo sapiens, UniProt P11172); test: HsOPRT inhibition assay; assay type: biochemical; conditions: for inhibition of HsOPRT: at D-DIAB or L-DIAB concentrations of 200 μM
T3 sequence (P11172 1-214 limits assumed): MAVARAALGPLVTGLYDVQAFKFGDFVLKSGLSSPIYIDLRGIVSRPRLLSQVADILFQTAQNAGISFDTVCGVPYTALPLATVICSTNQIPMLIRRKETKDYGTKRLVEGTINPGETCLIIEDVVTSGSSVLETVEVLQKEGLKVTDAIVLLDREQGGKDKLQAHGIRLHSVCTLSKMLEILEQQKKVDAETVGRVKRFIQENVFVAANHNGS
Procedure, shortened: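 Human OPRT, 200 nM, at 25 °C in 50 mM Tris-HCl pH 8.0 with 5 mM MgCl₂. Substrates are 500 μM orotidine 5′-monophosphate and 1 mM pyrophosphate, with bis-phosphate iminoaltritol test compound present. Reaction followed by absorbance at 266 nm. Ki derived from initial rates measured in triplicate.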

Structure (SMILES)	Km [1] [µM]	Ki [2] [µM]	Ki [3] [µM]	Ki [4] [µM]	inhibition of HsOPRT [4]	selectivity for D-DIAB over L-DIAB in PfOPRT inhibition ([2]; ratio of Ki values, Table 1) [fold]
O=P(O)(O)OC[C@H]1O[C@H](OP(=O)(O)OP(=O)(O)O)[C@H](O)[C@@H]1O [PRPP, 5-phospho-α-D-ribosyl 1-pyrophosphate]	20	–	–	–	–	–
O=P(O)(O)OC[C@H]1N[C@H](COP(=O)(O)O)[C@@H](O)[C@H]1O (stereo in doubt) [L-DIAB, L-2,5-dideoxy-2,5-imino-altritol 1,6-bisphosphate]	–	103 ± 17	14.9 ± 2.9	> 200	no apparent inhibition	–
O=P(O)(O)OC[C@H]1N[C@H](COP(=O)(O)O)[C@@H](O)[C@@H]1O [D-DIAB, D-2,5-dideoxy-2,5-imino-altritol 1,6-bisphosphate]	–	–	–	–	no apparent inhibition	3
